ChEMBL document CHEMBL4513216, “Probing the Open Global Health Chemical Diversity Library for Multistage-Active Starting Points for Next-Generation Antimalarials” (ACS Infect Dis, 2020)

Assay: Toxicity liver stage against HepG2, at 10uM
Format: cell-based
Parameters: test concentration 10 uM, cell line HepG2-A16-CD81EGFP
Conditions: human, HepG2-A16-CD81EGFP cells; read-out: INHIBITION
In short: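 Uninfected HepG2-A16-CD81EGFP cells, 3 × 10^3 per well, 1536-well, plated on prespotted compound at 10 μM final, parasite-free screening media added to match infected plates; puromycin 10 μM positive, DMSO 0.5% negative; run in parallel with 48 h PbLuc assay at 37 °C, 5% CO2; viability by CellTiter-Glo luminescence, normalized to controls.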

| Structure (SMILES) | cytotoxicity at 10 µM [%] |
| --- | --- |
| COCCN1C[C@H]2CN(C(=O)NC(C)C)CCN2C1=O | 2.6 |
| COC(=O)c1cccc2nc([C@H]3CCN(Cc4ccccc4C)C3)oc12 | 8.36 |
| O=S(=O)(NCC1(O)CCOc2ccccc21)c1ccccc1Br (stereo not given) | 8.45 |
| Cn1nc(CNC(=O)C2CCC2)cc1C1CC1 | -4.31 |
| O=C(Cc1ccc(F)cc1)N1C[C@H]2CCN[C@H]2C1 | 2.26 |
| O=C(CC1CC1)N1CCC2(CC1)CN(CCn1cccn1)C(=O)CO2 | 1.75 |
| COC[C@H]1CC[C@H]2[C@H](CCN2S(=O)(=O)Cc2ccccc2)O1 | 8.25 |
| CCn1cc(Br)c(C(=O)NCc2ccc(F)cc2)n1 | -3.01 |
| CCN(CC)C(=O)c1nnn(Cc2ccccc2)c1OC | 10.3 |
| CNc1nc(C)c(C(=O)NCC(C)(C)N2CCCCC2)s1 | 2.79 |
| COc1cccc(C(C)N2CCN(S(=O)(=O)c3ccccc3)CC2)c1 (stereo not given) | 5.11 |
| Cc1ccc(F)cc1C(=O)NCc1ccc(C(=O)O)o1 | -10.1 |
| O=C(NCCO)Nc1ccc(Br)c(F)c1 | 1.92 |
| CC(C)(C)OC(=O)N1CCCCC(NC(=O)CCc2cccnc2)C1 (stereo not given) | 17.5 |
| COc1cc(CO)ccc1OCc1nc(C2CC2)no1 | 6.37 |
| CNC(=O)NC(=O)CN1CCc2c(Br)ccc(F)c2C1 | -9.3 |
| Cn1ccc(N2CCCC(NC(=O)c3ccc(Cl)o3)C2=O)n1 (stereo not given) | -2.51 |
| O=C(NC1CCc2cc(Cl)ccc21)C1CCN(C(=O)C2CC2)CC1 (stereo not given) | -1.43 |
| CC(C)N(C)S(=O)(=O)N(C)Cc1cnn(Cc2ccccc2)c1 | 7.01 |
| CC(C)c1nnc2n1CCN(c1nn3cc(C(C)(C)C)nc3s1)C2 | 7.44 |
| CCN(C(c1cccnc1)c1ccc(F)c(F)c1)S(C)(=O)=O (stereo not given) | -0.69 |
| CCS(=O)(=O)N1CCC(CSc2ccccc2)C1 (stereo not given) | 2.42 |
| Cc1cnn(CC2CCCCN2c2ncnc3ccccc23)c1 (stereo not given) | 8.24 |

| Structure (SMILES) | cytotoxicity at 10 µM [%] |
| --- | --- |
| Brc1ccc(C2(CNCc3cc[nH]c3)CCOCC2)cc1 | 9.17 |
| CNC(=O)C1CN(Cc2ccc(C#N)cc2F)c2ccccc2O1 (stereo not given) | 9.44 |
| Cc1nsc(N2CCCN(c3ccc(C#N)cn3)CC2)n1 | -1.32 |
| O=C(NCC1CCCOC1)c1ccc(-c2cccs2)[nH]c1=O (stereo not given) | -3.67 |
| Cc1cnc(CN(Cc2ccccc2)CC(O)c2cccs2)cn1 (stereo not given) | -15.4 |
| CC(=O)N1CCC(C(=O)NCCN2CCCCC2)CC1 | -5.04 |
| Cc1cccc(SC2CCN(C(=O)CCNS(C)(=O)=O)CC2)c1 | 1.2 |
| COc1ccccc1CNC(=O)CN(C)C(C)c1ccncn1 (stereo not given) | -4.73 |
| COc1ccc(N2CCN(C(=O)CCCc3cn[nH]c3)CC2=O)cc1 | -9.9 |
| CCC(C)N(Cc1ccncc1)Cc1ccc(-n2cccn2)cc1 (stereo not given) | -48.3 |
| CCn1cc(CN2CCN(C)C3(CCC(=O)N(CC4CC4)CC3)C2)cn1 (stereo not given) | -0.764 |
| CCn1c(C2CCN(C(=O)c3cc(Cl)no3)CC2)nn(C)c1=O | -10.5 |
| CC(C)Cn1cncc1CNC1CCSCC1 | -4.11 |
| CCn1cc(CN2CCCN(C(=O)c3sccc3OC)CC2)cn1 | -5.68 |
| Cc1ccc(-c2nc(CN3CCN(C(=O)C4CC4)CC3)cs2)o1 | -12.6 |
| Cc1cccc(CN2C(=O)C[C@H]3[C@@H]2CCN3Cc2ccco2)n1 | -1.39 |
| O=C(NCc1ccco1)[C@@]12CCO[C@@H]1CCN(Cc1ccccn1)C2 | 0.109 |
| Cc1ccoc1C(=O)N1C[C@@H]2COC[C@]2(COCc2cccnc2)C1 | 5.95 |
| COCCN1CC[C@@H](OC)[C@@H]1Cc1ccccc1 | 4.9 |
| CCS(=O)(=O)N1CC[C@@H]2[C@H](CC1)N(CC(C)C)CCS2(=O)=O | 8.4 |
| COc1ccc(C[C@H]2CNCC[C@@H]2OC)cc1 | 3.11 |
| c1cnc(N2CCOCC3(CN(Cc4nccs4)CCO3)C2)nc1 (stereo not given) | 1.5 |
